Assays:
Human alphaherpesvirus 2 [1] = assay: Antiviral activity against Herpes simplex virus 2 isolate 22 harboring G39E, N78D, L140F, +1G 439-440 = Stop 229 mutations in thymidine kinase and A9T, P15S, L60P, E678G, Y823C mutations in DNA polymerase infected in african green monkey Vero cells by plaque reduction assay; type: functional, organism-based; conditions: Human alphaherpesvirus 2, isolate 22, Vero
Outline: (§1)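 EC50 by plaque reduction assay in Vero cells against acyclovir and foscarnet. Vero cells grown in RPMI 1640 with 2% fetal bovine serum, 2 mM glutamine, 20 μg/ml vancomycin and 20 μg/ml amikacin. KOS (HSV-1) and gHSV2 (HSV-2) run as susceptible controls in each assay. […] HSV type confirmed by immunofluorescence with type-specific monoclonal antibodies.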

Human alphaherpesvirus 1 [2] = assay: Antiviral activity against Herpes simplex virus 1 isolate 10 harboring N23S, K36E, R89Q, A265T C336Y mutations in thymidine kinase and S33G, A330R, V905M mutations in DNA polymerase infected in african green monkey Vero cells by plaque reduction assay; type: functional, organism-based; conditions: Human alphaherpesvirus 1, isolate 10, Vero; outline: as §1
Human alphaherpesvirus 1 [3] = assay: Antiviral activity against Herpes simplex virus 1 isolate 5 harboring N23S, K36E, A192V, G251C, A265T, V267L, P268T, -1G 856 = frameshift mutations in thymidine kinase and A330R, V905M, T1208A, H98Y mutations in DNA polymerase infected in african green monkey Vero cells by plaque reduction assay; type: functional, organism-based; conditions: Human alphaherpesvirus 1, isolate 5, Vero; outline: as §1
Human alphaherpesvirus 2 [4] = assay: Antiviral activity against Herpes simplex virus 2 isolate 16 harboring D137Stop mutations in thymidine kinase and A9T, P15S, L60P mutations in DNA polymerase infected in african green monkey Vero cells by plaque reduction assay; type: functional, organism-based; conditions: Human alphaherpesvirus 2, isolate 16, Vero; outline: as §1
Human alphaherpesvirus 2 [5] = assay: Antiviral activity against Herpes simplex virus 2 isolate 18 harboring A27T, G39E, N78D, -1C 556 = Stop 263, S29A mutations in thymidine kinase and A9T, P15S, L60P, E678G, del, DD676-677 mutations in DNA polymerase infected in african green monkey Vero cells by plaque reduction assay; type: functional, organism-based; conditions: Human alphaherpesvirus 2, isolate 18, Vero; outline: as §1
Human alphaherpesvirus 2 [6] = assay: Antiviral activity against Herpes simplex virus 2 isolate 25 harboring I101S mutations in thymidine kinase and D785N, V544A mutations in DNA polymerase infected in african green monkey Vero cells by plaque reduction assay; type: functional, organism-based; conditions: Human alphaherpesvirus 2, isolate 25, Vero; outline: as §1
Human alphaherpesvirus 1 [7] = assay: Antiviral activity against Herpes simplex virus 1 isolate 1 harboring C6G N23S K36E L42P G240E A265T and A207P mutations in thymidine kinase and S33G, A330R, N425T, V905M mutations in DNA polymerase infected in african green monkey Vero cells by plaque reduction assay; type: functional, organism-based; conditions: Human alphaherpesvirus 1, isolate 1, Vero; outline: as §1
Human alphaherpesvirus 2 [8] = assay: Antiviral activity against Herpes simplex virus 2 isolate 23 harboring G39E, N78D, L140F, +1G 439-440 = Stop 229 mutations in thymidine kinase and A9T, P15S, L60P, I291V mutations in DNA polymerase infected in african green monkey Vero cells by plaque reduction assay; type: functional, organism-based; conditions: Human alphaherpesvirus 2, isolate 23, Vero; outline: as §1
Human alphaherpesvirus 1 [9] = assay: Antiviral activity against Herpes simplex virus 1 isolate 2 harboring C6G, N23S, K36E, R41H, A192V, A265T, L170P mutations in thymidine kinase and S33G, A330R, V905M, T1208A mutations in DNA polymerase infected in african green monkey Vero cells by plaque reduction assay; conditions: Human alphaherpesvirus 1, isolate 2, Vero
Human alphaherpesvirus 2 [10] = assay: Antiviral activity against Herpes simplex virus 2 isolate 17 harboring G39E, N78D Q222Stop mutations in thymidine kinase and A9T, P15S, L60P, T801P mutations in DNA polymerase infected in african green monkey Vero cells by plaque reduction assay; type: functional, organism-based; conditions: Human alphaherpesvirus 2, isolate 17, Vero; outline: as §1
Human alphaherpesvirus 2 [11] = assay: Antiviral activity against Herpes simplex virus 2 isolate 21 harboring G39E, N78D, L140F, -1C 452 = Stop 183 mutations in thymidine kinase and P15S, L60P, E678G mutations in DNA polymerase infected in african green monkey Vero cells by plaque reduction assay; type: functional, organism-based; conditions: Human alphaherpesvirus 2, isolate 21, Vero; outline: as §1
Human alphaherpesvirus 2 [12] = assay: Antiviral activity against Herpes simplex virus 2 isolate 20 harboring G39E, -1C 467 = Stop 183 mutations in thymidine kinase and A9T, P15S, L60P, E139K, T801P mutations in DNA polymerase infected in african green monkey Vero cells by plaque reduction assay; type: functional, organism-based; conditions: Human alphaherpesvirus 2, isolate 20, Vero; outline: as §1
Human alphaherpesvirus 2 [13] = assay: Antiviral activity against Herpes simplex virus 2 isolate 12 harboring G39E, N78D, L140F, S66P, A72S mutations in thymidine kinase and A9T, P15S, L60P mutations in DNA polymerase infected in african green monkey Vero cells by plaque reduction assay; type: functional, organism-based; conditions: Human alphaherpesvirus 2, isolate 12, Vero; outline: as §1
Human alphaherpesvirus 1 [14] = assay: Antiviral activity against Herpes simplex virus 1 isolate 6 harboring N23S, K36E, R89Q, +1G 437-438 = Stop 225 mutations in thymidine kinase and S33G, A330R, A646T, S1123L, P1124H, T1208A, R1229I mutations in DNA polymerase infected in african green monkey Vero cells by plaque reduction assay; type: functional, organism-based; conditions: Human alphaherpesvirus 1, isolate 6, Vero; outline: as §1
Human alphaherpesvirus 2 [15] = assay: Antiviral activity against Herpes simplex virus 2 isolate 15 harboring R221H mutations in thymidine kinase and A9T, P15S, L60P mutations in DNA polymerase infected in african green monkey Vero cells by plaque reduction assay; type: functional, organism-based; conditions: Human alphaherpesvirus 2, isolate 15, Vero; outline: as §1
Human alphaherpesvirus 2 [16] = assay: Antiviral activity against Herpes simplex virus 2 isolate 14 harboring G39E, N78D, M70R mutations in thymidine kinase and A724V mutations in DNA polymerase infected in african green monkey Vero cells by plaque reduction assay; type: functional, organism-based; conditions: Human alphaherpesvirus 2, isolate 14, Vero; outline: as §1
Human alphaherpesvirus 1 [17] = assay: Antiviral activity against Herpes simplex virus 1 isolate 8 harboring N23S, K36E, R89Q, +1G 437-438 = Stop 228 mutations in thymidine kinase and A330R, P875S, V905M, P1124H, T1208A mutations in DNA polymerase infected in african green monkey Vero cells by plaque reduction assay; type: functional, organism-based; conditions: Human alphaherpesvirus 1, isolate 8, Vero; outline: as §1
Human alphaherpesvirus 1 [18] = assay: Antiviral activity against Herpes simplex virus 1 isolate 4 harboring N23S, K36E -1C 553 = frameshift mutations in thymidine kinase and S33G, A330R, A899V, L1188F mutations in DNA polymerase infected in african green monkey Vero cells by plaque reduction assay; type: functional, organism-based; conditions: Human alphaherpesvirus 1, isolate 4, Vero; outline: as §1
Human alphaherpesvirus 2 [19] = assay: Antiviral activity against Herpes simplex virus 2 isolate 19 harboring G39E, +2G 439-440 = Stop 184 mutations in thymidine kinase and A9T, P15S, L60P, del, DGDE683-686 mutations in DNA polymerase infected in african green monkey Vero cells by plaque reduction assay; type: functional, organism-based; conditions: Human alphaherpesvirus 2, isolate 19, Vero; outline: as §1
Human alphaherpesvirus 1 [20] = assay: Antiviral activity against Herpes simplex virus 1 isolate 3 harboring N23S, K36E, R89Q, A265T, Y53D mutations in thymidine kinase and S33G, A330R, V905M, E1005K mutations in DNA polymerase infected in african green monkey Vero cells by plaque reduction assay; type: functional, organism-based; conditions: Human alphaherpesvirus 1, isolate 3, Vero; outline: as §1
Human alphaherpesvirus 2 [21] = assay: Antiviral activity against Herpes simplex virus 2 isolate 13 harboring, M183I mutations in thymidine kinase and A9T, P15S, R41H, L60P, E139K, A232T mutations in DNA polymerase infected in african green monkey Vero cells by plaque reduction assay; type: functional, organism-based; conditions: Human alphaherpesvirus 2, isolate 13, Vero; outline: as §1
Human alphaherpesvirus 1 [22] = assay: Antiviral activity against Herpes simplex virus 1 isolate 9 harboring N23S, K36E, R89Q, +1G 437-438 = Stop 228 mutations in thymidine kinase and S33G, A330R, V905M, A1203T, T1208A mutations in DNA polymerase infected in african green monkey Vero cells by plaque reduction assay; type: functional, organism-based; conditions: Human alphaherpesvirus 1, isolate 9, Vero; outline: as §1
Human alphaherpesvirus 1 [23] = assay: Antiviral activity against Herpes simplex virus 1 isolate 11 harboring N23S, K36E, G251C, A265T, P268T, R176W mutations in thymidine kinase and S33G, A330R, P1124H, T1208A, S724N, V117L, L267M mutations in DNA polymerase infected in african green monkey Vero cells by plaque reduction assay; type: functional, organism-based; conditions: Human alphaherpesvirus 1, isolate 11, Vero; outline: as §1
Human alphaherpesvirus 1 [24] = assay: Antiviral activity against Herpes simplex virus 1 isolate 7 harboring N23S, K36E, R89Q, +1C 464-465 = Stop 228 mutations in thymidine kinase and S33G, A330R, P1124H, T1208A, A870G mutations in DNA polymerase infected in african green monkey Vero cells by plaque reduction assay; type: functional, organism-based; conditions: Human alphaherpesvirus 1, isolate 7, Vero; outline: as §1
Human alphaherpesvirus 2 [25] = assay: Antiviral activity against Herpes simplex virus 2 isolate 24 harboring G39E, -1G 440 = Stop 229 mutations in thymidine kinase and A9T, P15S, L60P, E139K, H837R mutations in DNA polymerase infected in african green monkey Vero cells by plaque reduction assay; type: functional, organism-based; conditions: Human alphaherpesvirus 2, isolate 24, Vero; outline: as §1

SMILES	EC50 (Human alphaherpesvirus 2 [1])	EC50 (Human alphaherpesvirus 1 [2])	EC50 (Human alphaherpesvirus 1 [3])	EC50 (Human alphaherpesvirus 2 [4])	EC50 (Human alphaherpesvirus 2 [5])	EC50 (Human alphaherpesvirus 2 [6])	EC50 (Human alphaherpesvirus 1 [7])	EC50 (Human alphaherpesvirus 2 [8])	EC50 (Human alphaherpesvirus 1 [9])	EC50 (Human alphaherpesvirus 2 [10])	EC50 (Human alphaherpesvirus 2 [11])	EC50 (Human alphaherpesvirus 2 [12])	EC50 (Human alphaherpesvirus 2 [13])	EC50 (Human alphaherpesvirus 1 [14])	EC50 (Human alphaherpesvirus 2 [15])	EC50 (Human alphaherpesvirus 2 [16])	EC50 (Human alphaherpesvirus 1 [17])	EC50 (Human alphaherpesvirus 1 [18])	EC50 (Human alphaherpesvirus 2 [19])	EC50 (Human alphaherpesvirus 1 [20])	further results
Nc1nc2c(ncn2COCCO)c(=O)[nH]1 [ACYCLOVIR]	> 50 µM	22 µM	16 µM	> 50 µM	18 µM	42 µM	> 50 µM	> 50 µM	11 µM	> 50 µM	> 50 µM	> 50 µM	43 µM	26 µM	11 µM	24 µM	10 µM	16 µM	> 50 µM	35 µM	EC50 (Human alphaherpesvirus 2 [21]): 33 µM; EC50 (Human alphaherpesvirus 1 [22]): > 50 µM; EC50 (Human alphaherpesvirus 1 [23]): > 50 µM; EC50 (Human alphaherpesvirus 1 [24]): 31 µM; EC50 (Human alphaherpesvirus 2 [25]): > 50 µM
O=C(O)P(=O)(O)O [FOSCARNET]	76 µM	< 66 µM	< 66 µM	< 66 µM	< 66 µM	145 µM	< 66 µM	< 66 µM	< 66 µM	< 66 µM	89 µM	< 66 µM	< 66 µM	< 66 µM	99 µM	92 µM	< 66 µM	< 66 µM	< 66 µM	< 66 µM	EC50 (Human alphaherpesvirus 2 [21]): < 66 µM; EC50 (Human alphaherpesvirus 1 [22]): 106 µM; EC50 (Human alphaherpesvirus 1 [23]): 644 µM; EC50 (Human alphaherpesvirus 1 [24]): < 66 µM; EC50 (Human alphaherpesvirus 2 [25]): < 66 µM

— ChEMBL document CHEMBL1671752, “Genotypic characterization of UL23 thymidine kinase and UL30 DNA polymerase of clinical isolates of herpes simplex virus: natural polymorphism and mutations associated with resistance to antivirals” (Antimicrob Agents Chemother, 2010)
